Source: PubChem BioAssay (The Scripps Research Institute Molecular Screening Center)
Sampled rows, rich in hits. Any-hit rate of the full collection: about 1.9%.
TDP2 inh – human TDP2 enzyme inhibitors, primary screen, biochemical, epi absorbance, recombinant enzyme | 370,000 tested, 0.34% active | T5PNP hydrolysis, p-nitrophenol absorbance 415 nm | Tyrosyl-DNA phosphodiesterase 2 (Homo sapiens), O95551 | inhibition, % at 12.8 µM;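 active means inhibition above the mean of all tested compounds plus 3 SD, set per campaign, cut at about 25% in these data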;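 further: 0% = DMSO with enzyme and 100% = buffer with substrate but no TDP2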
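Test system: human TDP2 enzyme; Input: 120 nM TDP2 per well; Buffer or medium: Mg2+-containing Tris-HCl buffer, pH 7.5; Reagent: 5 mM T5PNP; Dosing: 12.8 µM single point, 1% DMSO; Incubation: reaction 2 h, 37 °C; Detection: p-Nitrophenol epi absorbance; Read-out: % inhibition relative to enzyme-containing and enzyme-free wells; Replicates: single well per compound.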
LEDGF integ inh – blockers of LEDGF/p75-dependent integrase strand transfer – biochemical, TR-FRET, high throughput, primary screen. HIV-1 integrase (with human LEDGF/p75). TR-FRET IN-LEDGF/p75 DNA integration, Eu/Cy5. inhibition, % at 3.7 µM. 370,000 tested, 0.64% active;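 active means inhibition above the screen-wide mean plus 3 SD, cut at about 13% in these data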;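 further: signal is the Cy5 over europium emission ratio at 671 and 618 nm; 0% = plate median of compound wells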
Rin1 Abl inh – inhibitors of Rin1-Abl protein binding, primary screen, biochemical, TR-FRET; inhibition, % at 7.35 µM; 360,000 tested, 0.4% active; AID 588664, 2011; in the data active means inhibition above about 5%, passing the limit was not always enough
MBD2 inh – inhibitors of MBD2 binding to methylated DNA, primary screen, biochemical, TR-FRET, DNA-binding domain, human; MBD2 binding to methylated oligonucleotide; inhibition, % at 4.4 µM; Methyl-CpG-binding domain protein 2 (Homo sapiens), Q9UBB5; 370,000 tested, 0.31% active; in the data active means inhibition above about 13%
Target sequence (Q9UBB5 whole entry, looked up, the tested form may be a part): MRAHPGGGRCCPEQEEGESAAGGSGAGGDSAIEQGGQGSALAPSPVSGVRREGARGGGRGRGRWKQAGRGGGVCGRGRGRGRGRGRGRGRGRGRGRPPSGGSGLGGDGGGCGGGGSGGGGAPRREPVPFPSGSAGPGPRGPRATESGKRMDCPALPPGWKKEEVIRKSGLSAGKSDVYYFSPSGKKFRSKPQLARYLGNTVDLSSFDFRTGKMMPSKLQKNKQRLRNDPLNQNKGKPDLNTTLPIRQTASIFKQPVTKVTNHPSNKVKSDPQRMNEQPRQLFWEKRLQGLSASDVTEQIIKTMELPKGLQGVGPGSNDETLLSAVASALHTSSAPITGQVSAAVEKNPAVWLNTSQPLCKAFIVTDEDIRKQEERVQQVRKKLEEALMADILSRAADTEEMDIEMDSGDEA
UHRF1 binding – UHRF1 methylated DNA binding inhibitors, primary screen, counter-screen for MBD2 inhibitor project, biochemical, TR-FRET, human UHRF1, single concentration; UHRF1 binding to methylated oligo; inhibition, % at 4.4 µM; 370,000 tested, 0.75% active; AID 687016, 2013;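 further: UHRF1 SRA domain binding a hemimethylated CpG hairpin DNA probe; 0% = median of test compound wells and 100% = reference inhibitor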
Rin1 Abl conf – Rin1-Abl binding inhibitor retest, confirmation, biochemical, TR-FRET; shares compounds with Rin1 Abl inh; purified proteins; inhibition, % at 7.35 µM; 1,300 tested, 49% active; AID 602124, 2011; in the data active means inhibition above about 6.5%
GFP quench – GFP fluorescence inhibitors and quenchers, artefact control for Rin1-Abl interaction inhibitor project, biochemical; AID 602125, 2011; inhibitors/quenchers counterscreen; shares compounds with Rin1 Abl inh; inhibition, % at 6.75 µM; 1,300 tested, 8.5% active; in the data active means inhibition above about 6.5%;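 further: ABL1-eGFP fusion protein alone without its partner RIN1-SBP; 0% = protein with vehicle and 100% = wells lacking protein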
GFP quench dose – GFP fluorescence inhibitors and quenchers, dose response, artefact control for Rin1-Abl interaction inhibitor project, biochemical; GFP fluorescence interference/quenching counterscreen; 230 tested, under 10 active; shares compounds with Rin1 Abl inh; IC50, µM; call rule not given here;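 further: ABL1-eGFP fusion protein alone without its RIN1 binding partner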
UHRF1 DNA bind – UHRF1 methylated DNA binding inhibitors, counter-screen for MBD2 inhibitor project, biochemical, TR-FRET, human UHRF1. shares compounds with MBD2 inh. UHRF1 binding to methylated oligonucleotide. inhibition, % at 4.4 µM. 1,000 tested, 25% active. AID 720530, 2013;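 further: UHRF1 SRA domain binding a labeled hemimethylated CpG hairpin DNA; 0% = vehicle only and 100% = reference inhibitor with vehicle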
MBD2 confirm – inhibitors of MBD2 binding to methylated DNA, confirmation, biochemical, TR-FRET, DNA-binding domain, human. TR-FRET MBD2-DBD binding to methylated oligonucleotide. 1,000 tested, 26% active. shares compounds with MBD2 inh. AID 720531, 2013. inhibition, % at 4.4 µM; in the data active means inhibition above about 14%
TDP2 confirm – human TDP2 enzyme inhibitors, retest, confirmation, biochemical, epi absorbance, recombinant enzyme; inhibition, % at 12.8 µM; 1,100 tested, 22% active; absorbance read-out; shares compounds with TDP2 inh; in the data active means inhibition above about 25%;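 further: 0% = vehicle with enzyme and 100% = no enzyme buffer only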
IN multimer act – HIV-1 IN multimer formation enhancers, counter-screen for LEDGF/p75 integration inhibitor project, biochemical, TR-FRET | shares compounds with LEDGF integ inh | TR-FRET HIV-1 integrase multimerization | activation, % at 7.7 µM | 2,000 tested, 17% active; in the data active means activation above about 8.9%
TRFRET interf – TR-FRET optical interference artefacts, confirmation, artefact control for LEDGF/p75-dependent integration inhibitor project, biochemical, HIV-1 IN multimerization; shares compounds with LEDGF integ inh; TR-FRET optical interference counterscreen; inhibition, % at 7.7 µM; 2,000 tested, under 10 active;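 active means inhibition above the mean over all tested compounds plus 3 SD, which no compound reached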;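 further: 0% = integrase with antibodies and DMSO and 100% = antibodies without integrase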
LEDGF integ conf – inhibitors of HIV-1 IN-LEDGF/p75 DNA integration, confirmation, biochemical, TR-FRET; AID 1053136, 2014; shares compounds with LEDGF integ inh; TR-FRET LEDGF/p75-dependent HIV-1 integration; 2,000 tested, 36% active; inhibition, % at 3.7 µM; in the data active means inhibition above about 14%
Numbers without * were called inactive; . = no result shown. Unless noted, no stated cut-off is given here; in the data, active means inhibition above about 21%; inactive means the rest.

SMILES	TDP2 inh	LEDGF integ inh	Rin1 Abl inh	MBD2 inh	UHRF1 binding	Rin1 Abl conf	GFP quench	IN multimer act	TRFRET interf	LEDGF integ conf	others
CCCN1CCc2cc(O)cc3c2[C@H]1Cc1ccc(O)c(O)c1-3	9	12	11*	4	4	12*	8.6*	.	.	.
CCC(C)NC(=O)c1c(N)n(CC2CCCO2)c2nc3ccccc3nc12 (stereo not given)	62*	19*	5.7*	4	12	3	-1	0	1	-1	TDP2 confirm=-1
CCC(C)NC(=O)c1c(N)n(CCCOC)c2nc3ccccc3nc12 (stereo not given)	67*	39*	27*	13	10	2	-1	8	-25	14*	TDP2 confirm=17
c1ccc(CCN2CCC3CCNC3C2)cc1 (stereo not given)	-4	7	.	3	1	.	.	.	.	.
CN(C)[C@@H]1C(=O)C(C(N)=O)=C(O)[C@@]2(O)C(=O)C3=C(O)c4c(O)cccc4[C@@](C)(O)C3[C@H](O)C12 (stereo not given in full)	14	42*	19*	19*	62*	2	0	15*	-53	25*	UHRF1 DNA bind=9;MBD2 confirm=1
O=C(NCCN1CCC2(CC1)C(=O)NCN2c1ccccc1)c1cccc(F)c1	0	-5	.	-2	-2	.	.	.	.	.
CCCCn1c(NC(=O)c2ccc(Br)o2)c(C(=O)OCC)c2nc3ccccc3nc21	65*	17*	7.3*	-4	4	5	1	-1	3	69*	TDP2 confirm=73*
COc1ccccc1-n1c(-c2ccc(C)cc2)nc2ccccc2c1=O	10	-2	2	3	0	.	.	.	.	.
CCN(CC)C(=O)c1ccc(NC(=O)c2cc(S(=O)(=O)N3CCCCCC3)ccc2OC)cc1	-8	-1	86*	-6	-2	90*	0	.	.	.	GFP quench dose=>68
CCCNC(=O)N1[C@H]2CC[C@@H]1C(C(=O)OC)=C(c1ccc(-c3ccccc3)c(F)c1)C2	-16	2	0	4	7	.	.	.	.	.
Cc1cc(N2CCNC[C@@H]2C)ccc1N1CCN[C@H](C)C1	9	-2	.	-4	-1	.	.	.	.	.
COC(=O)[C@@]1(O)c2c(oc3cccc(O)c3c2=O)C=C[C@H]1O	0	1	.	3	-1	.	.	.	.	.
O=c1c2ccccc2nc(CSc2ncnc3nc[nH]c23)n1-c1ccccc1	-8	2	7.6*	-1	1	-1	-1	.	.	.
CC(c1ccccc1)n1cc(C(=O)NC2CCCC2)nn1 (stereo not given)	6	0	.	-7	-3	.	.	.	.	.
C[C@H]1CNCCN1c1ccc(N2CC[C@H](O)C2)c(C#N)c1	1	2	.	-6	-3	.	.	.	.	.
COc1ccc(-c2ccc3c(c2)CN(CC(C)C)Cc2cnnn2-3)cc1	5	3	4	-6	1	.	.	.	.	.
CN1CCc2cc(O)cc3c2[C@H]1Cc1ccc(O)c(O)c1-3	14	11	11	-3	10	.	.	.	.	.
CC(C)(C)n1nnnc1C1CN=C(c2ccccc2)c2cc(Cl)ccc2N1 (stereo not given)	11	2	.	-4	-4	.	.	.	.	.
O=C(c1cccc(C(F)(F)F)c1)N1C[C@H]2C[C@@H](C1)c1cccc(=O)n1C2	-7	-4	1	0	3	.	.	.	.	.
CCN(CC)C(=O)c1ccc2c(c1)C1C(Cl)C(Sc3ccccc3[N+](=O)[O-])CC1C(C(=O)O)N2 (stereo not given)	.	.	6.8*	.	.	-1	17*	.	.	.
Cc1ccc(N2C(=O)NC(=O)/C(=C/C=C/c3ccco3)C2=O)cc1	7	35*	6.2*	-3	10	3	0	-1	5	24*
CC(Cc1ccc(O)cc1)NCC(O)c1ccc(O)c(O)c1 (stereo not given)	-5	35*	14*	-7	0	9.3*	4	10*	-51	63*
CC[C@@H]1C[C@H]2CC[C@H](O2)[C@H](C)C(=O)O[C@@H](C)C[C@@H]2CC[C@@H](O2)[C@@H](C)C(=O)O[C@H](C)C[C@H]2CC[C@H](O2)[C@H](C)C(=O)O[C@@H](C)C[C@@H]2CC[C@@H](O2)[C@@H](C)C(=O)O1	7	-1	.	3	-2	.	.	.	.	.
COC(=O)CCCCC1SCC(NC(=O)c2ccccc2)C1Cl (stereo not given)	-2	9	9.2*	-1	-2	14*	-2	.	.	.
